Results as given in ChEMBL document CHEMBL5653631, “A Potent and Selective ULK1 Inhibitor Suppresses Autophagy and Sensitizes Cancer Cells to Nutrient Stress” (iScience, 2018).

Experiments:
[1] = molecular target: Cyclin-dependent kinase 12 (Homo sapiens) (UniProt Q9NYV4); assay: Inhibition of human recombinant CRK7 at 500 nM related to control ULK1
[2] = molecular target: Cyclin-dependent kinase 9 (Homo sapiens) (UniProt P50750); assay: Inhibition of human recombinant CDK9 at 500 nM in presence of ATP by radiometric assay relative to control
[3] = molecular target: T1, Serine/threonine-protein kinase ULK1 (Homo sapiens) (UniProt O75385); assay: Inhibition of human recombinant ULK1 at 500 nM in presence of ATP by radiometric assay relative to control
T1 sequence (whole entry): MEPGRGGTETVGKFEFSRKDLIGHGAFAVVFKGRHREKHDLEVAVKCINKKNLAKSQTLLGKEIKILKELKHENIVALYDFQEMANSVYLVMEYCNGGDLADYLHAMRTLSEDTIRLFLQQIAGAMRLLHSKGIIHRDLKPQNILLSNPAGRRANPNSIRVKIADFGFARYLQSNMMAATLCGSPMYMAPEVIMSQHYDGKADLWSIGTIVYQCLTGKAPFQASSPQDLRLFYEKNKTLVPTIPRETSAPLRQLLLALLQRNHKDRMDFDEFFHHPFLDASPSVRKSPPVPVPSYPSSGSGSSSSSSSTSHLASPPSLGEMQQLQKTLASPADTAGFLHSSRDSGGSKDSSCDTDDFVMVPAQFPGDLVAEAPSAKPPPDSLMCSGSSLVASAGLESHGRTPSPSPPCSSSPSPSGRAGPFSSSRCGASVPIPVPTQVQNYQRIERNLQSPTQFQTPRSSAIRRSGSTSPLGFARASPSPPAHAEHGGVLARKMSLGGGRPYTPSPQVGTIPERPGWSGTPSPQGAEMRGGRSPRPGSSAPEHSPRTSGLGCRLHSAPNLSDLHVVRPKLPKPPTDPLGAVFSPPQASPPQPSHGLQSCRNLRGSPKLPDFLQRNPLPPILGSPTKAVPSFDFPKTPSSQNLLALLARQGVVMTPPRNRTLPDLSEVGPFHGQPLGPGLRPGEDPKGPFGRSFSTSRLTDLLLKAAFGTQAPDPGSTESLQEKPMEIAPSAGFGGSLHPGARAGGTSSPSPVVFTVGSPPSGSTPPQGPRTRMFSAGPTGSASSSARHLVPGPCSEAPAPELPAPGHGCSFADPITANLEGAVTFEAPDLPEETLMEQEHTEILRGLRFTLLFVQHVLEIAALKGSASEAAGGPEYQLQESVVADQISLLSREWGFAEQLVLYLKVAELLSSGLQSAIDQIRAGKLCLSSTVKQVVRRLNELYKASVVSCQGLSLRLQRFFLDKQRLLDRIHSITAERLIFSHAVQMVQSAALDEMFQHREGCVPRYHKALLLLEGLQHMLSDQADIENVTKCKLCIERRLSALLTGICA

[4] = molecular target: Tyrosine-protein kinase Lyn (Homo sapiens) (UniProt P07948); assay: Inhibition of human recombinant LYN at 500 nM related to control ULK1
[5] = molecular target: T2, TGF-beta receptor type-1 (Homo sapiens) (UniProt P36897); assay: Inhibition of human recombinant TGFbR1 at 40 nM in presence of ATP by radiometric assay relative to control
T2 sequence (whole entry): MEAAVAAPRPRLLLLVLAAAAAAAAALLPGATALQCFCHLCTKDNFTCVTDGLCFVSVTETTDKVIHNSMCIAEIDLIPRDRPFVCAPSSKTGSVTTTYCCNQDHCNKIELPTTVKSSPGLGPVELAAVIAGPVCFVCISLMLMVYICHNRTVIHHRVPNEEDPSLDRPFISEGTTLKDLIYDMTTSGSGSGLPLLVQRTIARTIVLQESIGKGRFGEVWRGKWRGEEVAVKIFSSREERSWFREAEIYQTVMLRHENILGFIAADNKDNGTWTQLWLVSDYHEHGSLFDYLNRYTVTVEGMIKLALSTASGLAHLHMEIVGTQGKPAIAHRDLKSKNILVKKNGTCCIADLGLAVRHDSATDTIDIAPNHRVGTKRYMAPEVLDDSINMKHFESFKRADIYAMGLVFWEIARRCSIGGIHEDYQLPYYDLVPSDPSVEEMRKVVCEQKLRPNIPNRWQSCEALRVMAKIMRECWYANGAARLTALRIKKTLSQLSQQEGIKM

[6] = molecular target: Insulin receptor-related protein (Homo sapiens) (UniProt P14616); assay: Inhibition of human recombinant IRR at 40 nM related to control ULK1
[7] = molecular target: Calcium/calmodulin-dependent protein kinase type 1 (Homo sapiens) (UniProt Q14012); assay: Inhibition of human recombinant CaMK1a at 40 nM in presence of ATP by radiometric assay relative to control
[8] = molecular target: RAC-gamma serine/threonine-protein kinase (Homo sapiens) (UniProt Q9Y243); assay: Inhibition of human recombinant AKT3 at 40 nM in presence of ATP by radiometric assay relative to control
Summary of the method: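 Panel of 327 recombinant human kinases in radiometric activity assays, each screened in duplicate at a single inhibitor concentration; percent activity remaining relative to vehicle control, percent inhibition taken as 100 minus activity remaining.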

Sequence of Cyclin-dependent kinase 9 (Homo sapiens) (P50750 whole entry): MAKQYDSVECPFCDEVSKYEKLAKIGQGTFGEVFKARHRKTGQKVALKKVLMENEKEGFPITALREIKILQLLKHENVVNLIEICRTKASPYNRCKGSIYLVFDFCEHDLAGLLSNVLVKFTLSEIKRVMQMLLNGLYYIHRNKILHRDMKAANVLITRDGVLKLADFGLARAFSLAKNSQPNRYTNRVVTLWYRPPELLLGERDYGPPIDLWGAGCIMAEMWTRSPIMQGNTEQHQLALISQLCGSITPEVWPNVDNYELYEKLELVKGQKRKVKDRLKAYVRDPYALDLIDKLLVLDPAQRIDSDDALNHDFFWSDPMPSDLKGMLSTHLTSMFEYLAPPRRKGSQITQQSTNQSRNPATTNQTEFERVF
Sequence of Calcium/calmodulin-dependent protein kinase type 1 (Homo sapiens) (Q14012 whole entry, looked up): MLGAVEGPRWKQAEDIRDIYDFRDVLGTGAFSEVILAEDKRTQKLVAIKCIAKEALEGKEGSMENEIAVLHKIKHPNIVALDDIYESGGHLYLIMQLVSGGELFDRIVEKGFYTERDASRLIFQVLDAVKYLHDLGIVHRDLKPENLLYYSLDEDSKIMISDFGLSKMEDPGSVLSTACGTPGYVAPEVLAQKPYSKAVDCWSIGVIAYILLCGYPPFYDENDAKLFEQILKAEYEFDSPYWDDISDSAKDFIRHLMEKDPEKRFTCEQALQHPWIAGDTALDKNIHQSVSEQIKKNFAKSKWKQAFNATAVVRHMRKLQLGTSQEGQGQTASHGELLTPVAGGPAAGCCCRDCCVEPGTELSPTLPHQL
Sequence of Cyclin-dependent kinase 12 (Homo sapiens) (Q9NYV4 whole entry, looked up): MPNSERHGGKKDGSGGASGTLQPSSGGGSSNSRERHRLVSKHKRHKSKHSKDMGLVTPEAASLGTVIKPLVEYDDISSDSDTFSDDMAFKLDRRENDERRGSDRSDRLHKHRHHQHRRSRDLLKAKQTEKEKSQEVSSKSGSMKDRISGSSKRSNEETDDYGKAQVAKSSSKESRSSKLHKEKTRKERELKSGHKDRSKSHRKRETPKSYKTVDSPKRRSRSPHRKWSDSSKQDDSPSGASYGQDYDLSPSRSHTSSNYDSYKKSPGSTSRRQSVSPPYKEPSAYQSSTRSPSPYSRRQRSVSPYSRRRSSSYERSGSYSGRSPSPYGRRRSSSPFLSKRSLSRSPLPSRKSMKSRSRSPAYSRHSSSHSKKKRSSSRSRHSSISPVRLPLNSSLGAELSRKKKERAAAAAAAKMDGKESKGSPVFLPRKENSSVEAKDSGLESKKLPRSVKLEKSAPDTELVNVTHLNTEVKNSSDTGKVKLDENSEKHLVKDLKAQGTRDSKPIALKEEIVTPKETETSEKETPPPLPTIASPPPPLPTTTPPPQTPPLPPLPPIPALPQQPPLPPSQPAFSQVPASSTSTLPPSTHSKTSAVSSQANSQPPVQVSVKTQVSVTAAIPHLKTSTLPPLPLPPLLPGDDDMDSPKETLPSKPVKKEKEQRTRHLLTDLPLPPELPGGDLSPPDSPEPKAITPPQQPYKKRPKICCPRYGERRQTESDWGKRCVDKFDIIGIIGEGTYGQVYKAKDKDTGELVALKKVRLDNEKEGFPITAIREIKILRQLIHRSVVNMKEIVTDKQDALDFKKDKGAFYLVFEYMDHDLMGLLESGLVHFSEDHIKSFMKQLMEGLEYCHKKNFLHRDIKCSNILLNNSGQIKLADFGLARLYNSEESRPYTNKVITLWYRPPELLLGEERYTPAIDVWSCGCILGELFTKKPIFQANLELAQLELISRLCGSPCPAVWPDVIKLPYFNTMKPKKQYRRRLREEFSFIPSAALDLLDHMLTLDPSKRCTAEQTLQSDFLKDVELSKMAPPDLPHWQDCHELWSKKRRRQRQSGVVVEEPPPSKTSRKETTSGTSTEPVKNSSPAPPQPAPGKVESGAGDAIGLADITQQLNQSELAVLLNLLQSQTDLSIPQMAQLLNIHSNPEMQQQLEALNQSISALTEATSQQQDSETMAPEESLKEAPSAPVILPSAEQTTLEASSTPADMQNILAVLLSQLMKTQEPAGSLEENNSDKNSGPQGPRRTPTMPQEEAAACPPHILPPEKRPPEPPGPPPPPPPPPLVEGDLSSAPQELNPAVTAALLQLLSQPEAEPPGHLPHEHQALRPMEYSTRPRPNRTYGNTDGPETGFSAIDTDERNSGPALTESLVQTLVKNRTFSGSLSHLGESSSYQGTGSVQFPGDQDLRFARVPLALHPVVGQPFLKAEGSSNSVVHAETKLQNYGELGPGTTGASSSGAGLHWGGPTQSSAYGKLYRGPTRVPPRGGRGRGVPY
Sequence of Tyrosine-protein kinase Lyn (Homo sapiens) (P07948 2-512 limits assumed): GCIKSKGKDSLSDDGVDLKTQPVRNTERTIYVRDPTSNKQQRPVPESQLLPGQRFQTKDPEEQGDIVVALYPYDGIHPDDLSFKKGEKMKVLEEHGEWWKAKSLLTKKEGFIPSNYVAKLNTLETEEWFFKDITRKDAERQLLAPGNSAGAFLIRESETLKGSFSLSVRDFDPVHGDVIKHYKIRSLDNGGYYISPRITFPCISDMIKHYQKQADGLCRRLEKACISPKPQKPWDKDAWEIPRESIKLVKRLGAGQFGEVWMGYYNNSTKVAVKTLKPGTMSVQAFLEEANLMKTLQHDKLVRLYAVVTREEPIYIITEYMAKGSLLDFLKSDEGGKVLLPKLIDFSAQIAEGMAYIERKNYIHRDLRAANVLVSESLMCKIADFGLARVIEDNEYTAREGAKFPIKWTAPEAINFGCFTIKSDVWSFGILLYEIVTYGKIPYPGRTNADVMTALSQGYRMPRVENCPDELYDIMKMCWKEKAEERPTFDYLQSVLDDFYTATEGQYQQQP
Sequence of RAC-gamma serine/threonine-protein kinase (Homo sapiens) (Q9Y243 whole entry): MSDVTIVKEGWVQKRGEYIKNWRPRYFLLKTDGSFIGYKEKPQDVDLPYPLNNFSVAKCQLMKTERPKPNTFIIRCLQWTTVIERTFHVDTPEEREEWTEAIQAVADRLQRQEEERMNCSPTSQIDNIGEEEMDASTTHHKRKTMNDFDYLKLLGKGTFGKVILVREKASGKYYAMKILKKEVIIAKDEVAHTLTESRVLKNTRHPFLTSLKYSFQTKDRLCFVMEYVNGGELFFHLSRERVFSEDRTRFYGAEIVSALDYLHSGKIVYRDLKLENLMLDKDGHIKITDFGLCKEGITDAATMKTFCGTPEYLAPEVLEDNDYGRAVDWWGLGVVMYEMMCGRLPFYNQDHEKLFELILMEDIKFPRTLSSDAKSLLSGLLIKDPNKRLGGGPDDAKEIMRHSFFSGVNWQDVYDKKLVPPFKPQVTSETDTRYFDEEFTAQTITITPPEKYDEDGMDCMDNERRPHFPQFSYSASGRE
Sequence of Insulin receptor-related protein (Homo sapiens) (P14616 27-742 limits assumed): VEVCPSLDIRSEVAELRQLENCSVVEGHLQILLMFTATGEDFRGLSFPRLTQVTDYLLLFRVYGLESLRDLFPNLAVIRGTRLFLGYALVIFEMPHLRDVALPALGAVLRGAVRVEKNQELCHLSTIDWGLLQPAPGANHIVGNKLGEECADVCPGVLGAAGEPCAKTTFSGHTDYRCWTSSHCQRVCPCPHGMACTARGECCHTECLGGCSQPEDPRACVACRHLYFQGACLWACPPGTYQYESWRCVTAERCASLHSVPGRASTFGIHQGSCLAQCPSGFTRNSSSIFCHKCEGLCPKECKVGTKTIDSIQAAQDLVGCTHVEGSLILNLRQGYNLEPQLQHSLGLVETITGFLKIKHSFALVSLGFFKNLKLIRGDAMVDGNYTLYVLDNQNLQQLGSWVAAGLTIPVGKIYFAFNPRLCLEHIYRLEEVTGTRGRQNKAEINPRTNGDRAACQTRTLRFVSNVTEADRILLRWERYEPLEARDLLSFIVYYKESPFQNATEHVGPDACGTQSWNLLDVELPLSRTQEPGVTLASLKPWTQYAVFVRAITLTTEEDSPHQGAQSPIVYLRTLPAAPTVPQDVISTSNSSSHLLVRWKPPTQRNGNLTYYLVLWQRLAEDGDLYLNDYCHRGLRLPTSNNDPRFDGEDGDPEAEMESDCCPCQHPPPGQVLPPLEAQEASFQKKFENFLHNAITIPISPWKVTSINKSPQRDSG
Sequence of Insulin receptor-related protein (Homo sapiens) (P14616 747-1297 limits assumed): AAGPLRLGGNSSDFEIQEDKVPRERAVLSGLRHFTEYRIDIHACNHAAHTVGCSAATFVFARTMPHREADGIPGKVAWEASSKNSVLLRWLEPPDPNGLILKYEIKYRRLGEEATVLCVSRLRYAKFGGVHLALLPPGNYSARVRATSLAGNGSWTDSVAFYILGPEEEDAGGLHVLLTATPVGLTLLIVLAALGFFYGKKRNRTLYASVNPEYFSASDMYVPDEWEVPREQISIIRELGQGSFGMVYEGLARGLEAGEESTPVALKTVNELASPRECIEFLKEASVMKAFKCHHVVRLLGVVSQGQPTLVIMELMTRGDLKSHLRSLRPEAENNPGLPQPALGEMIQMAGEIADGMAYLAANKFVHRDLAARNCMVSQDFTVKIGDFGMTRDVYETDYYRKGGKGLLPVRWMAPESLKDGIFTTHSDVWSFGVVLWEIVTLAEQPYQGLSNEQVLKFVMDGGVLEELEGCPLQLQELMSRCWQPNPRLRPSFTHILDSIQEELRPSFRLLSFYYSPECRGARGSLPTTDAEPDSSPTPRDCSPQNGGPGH

SMILES | fold change (FC) [1] | inhibition [2] [%] | inhibition [3] [%] | fold change (FC) [4] | inhibition [5] [%] | fold change (FC) [6] | inhibition [7] [%] | inhibition [8] [%]
CNC(=O)c1ccccc1Oc1nc(Nc2cc(OC)c(OC)c(OC)c2)ncc1Br | 0 | 3 | 74 | 0.41 | – | – | – | –
O=C(N[C@@H](C1CC1)C(F)(F)F)c1cc(-c2cnn3cc(-c4ccc(F)cc4)cnc23)cs1 | – | – | – | – | 0 | 0.03 | 0 | 2
